Data as given in PubChem BioAssay.
Results filed as inconclusive are left out.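 How the source made its calls, unless noted: active means viability increase at or above a cutoff of the median across tested compounds plus 3 SD (cut at about 8.5% in these data, passing the limit was not always enough); inconclusive means some gains above the cutoff, reason not given; inactive means the rest.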

Legend:
[1] = OD615 S. cerevisiae growth inhibition, permissive medium, pilot counter-assay, permissive growth control for S. cerevisiae lifespan shortening project (AID 705;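 active means growth inhibition above 25% in both replicates, a cutoff set 3 SD above the mean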); details: OD615, 24 h, at 10 µM, hits give high values
Method in brief: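 assay system = Saccharomyces cerevisiae strain carrying genetically modified DeaD replicative-lifespan system | medium = SC raffinose/galactose permissive medium | dosing = 10 µM single dose, 0.25% DMSO | schedule = 24 h compound exposure at 30 °C after 4 h pre-growth | measured by = OD at 615 nm | read-out basis = growth inhibition from lowered OD615 after 24 h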

[2] = Restrictive medium S. cerevisiae growth inhibition, OD615, pilot screen of yeast lifespan reduction project, restrictive growth control (AID 706;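 active means growth inhibition above a set limit, 3 SD over mean compound inhibition, in both replicates, cut at about 43% in these data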;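 further: modified DeaD lifespan yeast strain shifted to restrictive glucose medium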); details: OD615, 48 h, at 10 µM, hits give high values
Method in brief: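 Buffer or medium: CSMM-D glucose medium. Material: genetically modified Saccharomyces cerevisiae, DeaD replicative lifespan assay strain. Times: 48 h compound exposure at 30 °C. Measured by: optical density at 615 nm.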

[3] = viability gain of MRP-1-high H69AR cells under doxorubicin, pilot screen, MRP-1 activator project, CellTiter-Glo, duplicate (AID 807); details: H69AR viability with doxorubicin, CellTiter-Glo luminescence; at 10 µM; hits give high values;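 further: compound pretreatment 18-22 h then 72 h combined with doxorubicin; 0% = doxorubicin alone and 100% = vehicle without doxorubicin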
[4] = growth suppression of beta-catenin knockout HCT116, pilot screen, human colon tumor cells (AID 823;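 active means cell viability at or below a set limit in both duplicate runs, the limit being the all-compound median minus 4 SD, cut at about 23% in these data, passing the limit was not always enough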;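 further: 0% = wells killed by 20 µM Hyamine and 100% = untreated DMSO cell wells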); details: CellTiter-Glo, 60 h, at 10 µM, hits give low values
[5] = growth suppression of PTEN-deleted HCT116, pilot screen, cell-based, HCT116 clonal line, CellTiter-Glo (AID 824;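 active means viability at or below 27.92% in each of two runs, the all-compound median minus 4 SD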;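 further: 0% = 20 µM Hyamine control and 100% = vehicle cell control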); details: 60 h, at 10 µM, hits give low values
[6] = inhibitors of the yeast RAM network, pilot screen, dse1pr::URA3 reporter, 5-FOA selection (AID 869;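 active means inhibition over a set limit, the all-compound mean plus 3 SD, in both replicate runs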;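 further: 0% = DMSO wells with no growth and 100% = 10 µM 1-NA-PP1 with full growth; RAM network block rescues cells from 5-FOA so hits raise OD615 growth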); details: S. cerevisiae dse1pr::URA3 5-FOA growth, OD615, 2 d; at 10 µM; hits give high values; strain carries analog-sensitive mutant Cbk1 kinase
[7] = RAM signaling pathway blockade in yeast – S. cerevisiae, Pdr1DBD-CYC8 efflux-inhibited sensitized strain, primary screen (AID 1298;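 active means RAM network inhibition above 8.4% in each of two replicates, 3 SD over the compound average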;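 further: 0% = DMSO untreated cells without growth and 100% = 10 µM 1-NA-PP1 full growth; higher means more yeast growth rescued from 5-FOA killing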); details: S. cerevisiae cbk1-as DSE1-URA3 strain, 5-FOA growth OD615, 2 d; at 50 µM; hits give high values

CCCOc1ccc(C(=O)NCc2ccco2)cc1
inactive: growth inhibition [1] -13.1% | growth inhibition [2] -4.49% | viability increase [3] -1.42% | viability [4] 98% | viability [5] 93.5% | inhibition [6] 0.43% | RAM network inhibition [7] 2.65%

COc1cccc(-n2c(Cc3cc(=O)[nH]c(=O)[nH]3)nnc2SCC(=O)NC2CCCCC2)c1
inactive: growth inhibition [1] -4.46% | growth inhibition [2] -1.15% | viability increase [3] -1.6% | viability [4] 100% | viability [5] 101% | inhibition [6] 1.86% | RAM network inhibition [7] 3.48%

COc1ccc(CSc2nnnn2Cc2ccccc2)cc1OC
inactive: growth inhibition [1] 0.115% | growth inhibition [2] 1.64% | viability increase [3] -0.65% | viability [4] 87.3% | viability [5] 84.4% | inhibition [6] 0.785% | RAM network inhibition [7] 1.87%

O=C(NCCn1ccc2ccccc21)c1ccc(S(=O)(=O)N2CCCCC2)cc1
inactive: growth inhibition [1] -12.5% | growth inhibition [2] -22.4% | viability increase [3] -5.02% | viability [4] 79.6% | viability [5] 71.1% | inhibition [6] 0.45% | RAM network inhibition [7] 4.77%

O=C(CNS(=O)(=O)c1cccc2nsnc12)NC1CCCCC1
inactive: growth inhibition [1] -8.49% | growth inhibition [2] -16.5% | viability increase [3] -1.47% | viability [4] 96.2% | viability [5] 92.3% | inhibition [6] 1.06% | RAM network inhibition [7] 1.3%

Cc1cccc2sc(NC(=O)CCNS(=O)(=O)c3cccc4nonc34)nc12
inactive: growth inhibition [1] -11.1% | growth inhibition [2] -6.5% | viability increase [3] -5.31% | viability [4] 86.1% | viability [5] 80.7% | inhibition [6] 2.71% | RAM network inhibition [7] 7.24%

COc1ccc(Cn2c(=O)[nH]c3cc(C(=O)NCCCN4CCCC4=O)ccc3c2=O)cc1
inactive: growth inhibition [1] -17.7% | growth inhibition [2] -12.3% | viability increase [3] 0.19% | viability [4] 91.6% | viability [5] 90.4% | inhibition [6] 0.92% | RAM network inhibition [7] 1.36%

CCOC(=O)Cn1c(=O)oc2cc(S(=O)(=O)Nc3cccc(C)c3)ccc21
inactive: growth inhibition [1] -5.58% | growth inhibition [2] -22.1% | viability increase [3] -0.66% | viability [4] 65.5% | viability [5] 79% | inhibition [6] 1% | RAM network inhibition [7] 2.63%

CCN1CCN(c2cc(C)c3cc(NC(=O)Cc4ccc(OC)c(OC)c4)ccc3n2)CC1
inactive: growth inhibition [1] -15.9% | growth inhibition [2] -16.5% | viability increase [3] -5.64% | viability [4] 75.5% | viability [5] 77.2% | inhibition [6] 3.25% | RAM network inhibition [7] -0.95%

CNC(=O)c1sc2nc(-c3ccc(OC)cc3)cn2c1C
inactive: growth inhibition [1] 3.27% | growth inhibition [2] 2.45% | viability increase [3] 1.57% | viability [4] 104% | viability [5] 106% | inhibition [6] 2% | RAM network inhibition [7] 0.64%

CCCn1c(CCC(=O)O)ccc1-c1cccs1
inactive: growth inhibition [1] 5.45% | growth inhibition [2] 7.04% | viability increase [3] -2.75% | viability [4] 93.4% | viability [5] 102% | inhibition [6] 0.78% | RAM network inhibition [7] -0.03%

CCN(CC)C(=O)c1sc(NC(=O)c2ccoc2C)c(C(=O)OC)c1C
inactive: growth inhibition [1] -5.36% | growth inhibition [2] 5.77% | viability increase [3] -1.15% | viability [4] 83.4% | viability [5] 90.6% | inhibition [6] 1.33% | RAM network inhibition [7] 7.43%

O=C(CCNS(=O)(=O)c1cccc2nsnc12)NC1CCN(Cc2ccccc2)CC1
inactive: growth inhibition [1] -3.28% | growth inhibition [2] -9.7% | viability increase [3] -2.01% | viability [4] 87% | viability [5] 89% | inhibition [6] -0.175% | RAM network inhibition [7] 5.02%

C=CCSc1nnc(Cn2c(=O)sc3ccccc32)n1C
inactive: growth inhibition [1] -5.41% | growth inhibition [2] -8.71% | viability increase [3] -0.84% | viability [4] 108% | viability [5] 104% | inhibition [6] -0.685% | RAM network inhibition [7] 0.31%

CCn1c(CNC(=O)c2cccc(C)c2)nc2ccccc21
inactive: growth inhibition [1] -6.91% | growth inhibition [2] -5.74% | viability increase [3] -0.3% | viability [4] 99.6% | viability [5] 97.2% | inhibition [6] 2.5% | RAM network inhibition [7] 5%

COc1ccc(C2CC(c3ccc(Cl)cc3Cl)Nc3nc(N)nn32)cc1OC (stereo not drawn)
inactive: growth inhibition [1] 0.16% | growth inhibition [2] 22.6% | viability increase [3] 6.01% | viability [4] 88.2% | viability [5] 85.7% | inhibition [6] 0.4% | RAM network inhibition [7] 1.22%

Cc1ccccc1NC(=O)CC1SC(=NC2CCCCC2)NC1=O (stereo not drawn)
inactive: growth inhibition [1] -3.83% | growth inhibition [2] -12% | viability increase [3] -0.62% | viability [4] 102% | viability [5] 101% | inhibition [6] 1.62% | RAM network inhibition [7] 0.66%

CCOC(=O)N1CCN(C(=O)C2CCCN(c3nc4ccc(OCC)cc4s3)C2)CC1 (stereo not drawn)
inactive: growth inhibition [1] -6.49% | growth inhibition [2] -7.45% | viability increase [3] -1.32% | viability [4] 90.6% | viability [5] 89.7% | inhibition [6] 0.33% | RAM network inhibition [7] 5.16%

COc1ccc(S(=O)(=O)N2CCCC2C(=O)Nc2ccc(C(C)=O)cc2)cc1 (stereo not drawn)
inactive: growth inhibition [1] -19.4% | growth inhibition [2] -11% | viability increase [3] -0.66% | viability [4] 97.6% | viability [5] 95.8% | inhibition [6] 2.13% | RAM network inhibition [7] 1.47%

O=C(Nc1ccc2c(c1)OCO2)c1cc(C2CC2)on1
inactive: growth inhibition [1] -12.5% | growth inhibition [2] -18% | viability increase [3] -3.41% | viability [4] 84.9% | viability [5] 88.8% | inhibition [6] 1% | RAM network inhibition [7] 3.09%

CCOC(=O)NCc1ccc(CNC(=O)OCC)cc1
inactive: growth inhibition [1] -9.67% | growth inhibition [2] 4.35% | viability increase [3] -1.96% | viability [4] 97.1% | viability [5] 90% | inhibition [6] 0.81% | RAM network inhibition [7] 0.57%

CCOC(=O)c1sc(NC(=O)c2ccc3ncsc3c2)nc1C
inactive: growth inhibition [1] -5.17% | growth inhibition [2] 0.14% | viability increase [3] -2.47% | viability [4] 84.2% | viability [5] 82.8% | inhibition [6] 2.75% | RAM network inhibition [7] 5.36%

CCOC(=O)Cn1c(C)nc2ccccc21
inactive: growth inhibition [1] -14% | growth inhibition [2] -14% | viability increase [3] -1.63% | viability [4] 102% | viability [5] 105% | inhibition [6] 1.29% | RAM network inhibition [7] 1.95%

CC(C)(C)c1ccc(S(=O)(=O)N2CCCCC2C(=O)NCc2ccccn2)cc1 (stereo not drawn)
inactive: growth inhibition [1] -24.9% | growth inhibition [2] -29% | viability increase [3] -2.34% | viability [4] 93% | viability [5] 84.6% | inhibition [6] 0.13% | RAM network inhibition [7] 5.71%
